Results on 12 molecules are retold here after ChEMBL document CHEMBL1287718, “1-Benzyl derivatives of 5-(arylamino)uracils as anti-HIV-1 and anti-EBV agents” (Bioorg Med Chem, 2010).

Data set [1] in a line: Selectivity index, ratio of CC50 for human Akata cells to EC50 for Epstein-Barr virus infected in human Akata cells. Type of data set: toxicity, cell-based. The conditions noted are these: read-out: Ratio CC50/EC50. Put shortly:
(§1)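 EC50 is the concentration that reduces virus replication by 50%. CC50 is the concentration giving 50% loss of viability in uninfected cells. Both are calculated by linear regression analysis. The selectivity index is CC50 divided by EC50.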

A short description of data set [2]: Cytotoxicity against human CEM-SS cells assessed as cell viability by XTT assay. The class given is cell-based. The essentials: as §1
On the technique in general: Tetrazolium dyes change colour on reduction, which living cells bring about.

The test system of data set [3] is Human immunodeficiency virus 1. Nature of the data set: Antiviral activity against Human immunodeficiency virus 1 infected in human CEM-SS cells assessed as virus induced cytopathic effects. Type of data set: functional, organism-based. The note with it: Human immunodeficiency virus 1, CEM-SS. Put shortly:
as §1
A general note: Damage to the host cells serves as the signal in cytopathic effect assays.

The next data set relates to Human gammaherpesvirus 4. Nature of the data set: Antiviral activity against Epstein-Barr virus infected in human Akata cells assessed as virus induced cytopathic effects by XTT assay. Type of data set: functional, organism-based. The conditions noted are these: human gammaherpesvirus 4, Akata. The essentials: as §1
Data set [4] can be described thus: Selectivity index, ratio of CC50 for human CEM-SS cells to EC50 for Human immunodeficiency virus 1 infected in human CEM-SS cells. Type of data set: toxicity, cell-based. The note with it: read-out: Ratio CC50/EC50. The essentials: as §1
Data set [5] is described as follows: Cytotoxicity against human Akata cells assessed as cell viability by XTT assay. The class given is cell-based. Put shortly:
as §1

For the molecule `Cc1cccc(Cn2cc(Nc3ccccc3)c(=O)[nH]c2=O)c1`, the selectivity ratio in data set [1] is > 1; in data set [4], > 4.5. Further, the CC50 (commonly the concentration at which the toxic effect on the cells reaches its halfway point) in data set [2] was > 200 µM; in data set [5], > 100 µM. Also, the EC50 (commonly the midpoint of the concentration-response curve) amounted to 44.7 µM in data set [3] and 99.1 µM in the data set with Human gammaherpesvirus 4.
Take `O=c1[nH]c(=O)n(Cc2cccc(Cl)c2)cc1Nc1ccccc1`: the selectivity ratio in data set [1] was > 5. The EC50 with Human gammaherpesvirus 4 is 20 µM. Moreover, the CC50 in data set [5] is > 100 µM.
Regarding `Cc1cc(C)cc(Cn2cc(Nc3ccccc3)c(=O)[nH]c2=O)c1`, the selectivity ratio in data set [1] was < 4.8; in data set [4], > 16.8. Besides, the 50% cytotoxic concentration (CC50) in data set [2] is > 200 µM; in data set [5] it was 96.2 µM. In addition, the values for the EC50 (in data set [3]; with Human gammaherpesvirus 4) were 11.9 µM and > 20 µM, respectively.
Turning to `O=c1[nH]c(=O)n(Cc2ccc(Cl)cc2Cl)cc1NCCc1ccccc1`, the selectivity ratio in data set [1] was > 1.5; in data set [4] it was > 2.34. For the same molecule, the CC50 in data set [2] and in data set [5] was > 100 µM each time. Also, the results for the EC50 (in data set [3]; in the data set on Human gammaherpesvirus 4) were 42.7 µM and 67.2 µM, respectively.
For `O=c1[nH]c(=O)n(Cc2ccc(Cl)cc2Cl)cc1NCc1ccccc1`, the selectivity ratio in data set [1] is 2.4; in data set [4] it was > 1.8. Besides, the values for the CC50 in data set [2] and in data set [5] were > 100 µM and 96.3 µM, respectively. For the same molecule, the values for the EC50 (in data set [3]; in the data set with Human gammaherpesvirus 4) were 54.6 µM and 39.6 µM, respectively.
For the molecule `O=c1[nH]c(=O)n(Cc2cccc(Oc3ccccc3)c2)cc1Nc1ccccc1`, the selectivity ratio in data set [1] is > 43. For the same molecule, the CC50 in data set [2] and in data set [5] was > 100 µM in each case. Further, the EC50 in data set [3] was > 100 µM; in the data set with Human gammaherpesvirus 4 it was 2.3 µM.
In the case of `Cc1cn([C@H]2C[C@H](N=[N+]=[N-])[C@@H](CO)O2)c(=O)[nH]c1=O` [ZIDOVUDINE], in data set [2], the CC50 is > 1 µM. In addition, the EC50 in data set [3] amounted to 0.008 µM. The selectivity ratio in data set [4] is > 125.
As to `Cc1ccc(Nc2cn(Cc3ccc(Cl)cc3Cl)c(=O)[nH]c2=O)cc1`, in data set [1], the selectivity ratio worked out at 2.1. Besides, in the data set with Human gammaherpesvirus 4, the EC50 turned out to be 43.3 µM. For the same molecule, the CC50 in data set [5] is 92.3 µM.
Taken in the same sequence, the figures for `O=c1[nH]c(=O)n([C@H]2CO[C@@H](CO)O2)cc1I` were > 3030, 0.033 µM and > 100 µM.
Take `O=c1[nH]c(=O)n(Cc2ccccc2)cc1Nc1ccccc1`: the CC50 in data set [2] was > 100 µM. Moreover, in data set [3], the EC50 was > 100 µM.
For `Cc1ccccc1Cn1cc(Nc2ccccc2)c(=O)[nH]c1=O`, the selectivity ratio in data set [1] is > 8.3. Also, the 50% cytotoxic concentration (CC50) in data set [2] and in data set [5] was > 100 µM in each case. Moreover, the EC50 in data set [3] is > 100 µM; in the data set on Human gammaherpesvirus 4, 12 µM.
As for `Cc1cc(C)cc(Cn2cc(NCc3ccccc3)c(=O)[nH]c2=O)c1`, in data set [2], the CC50 was determined as 168 µM. Further, in data set [3], the EC50 is 9.5 µM. Besides, the selectivity ratio in data set [4] amounted to 17.8.
